Laboratory results reported in ChEMBL document CHEMBL4152343, “Design, Synthesis, and Pharmacological Evaluation of Second-Generation Tetrahydroisoquinoline-Based CXCR4 Antagonists with Favorable ADME Properties” (J Med Chem, 2018).

How the values were obtained:
[1] = target: T1, C-X-C chemokine receptor type 4 (Homo sapiens, UniProt P61073); assay: Antagonist activity at CXCR4 in human CCRF-CEM cells assessed as inhibition of SDF-1alpha-induced calcium release preincubated for 25 mins followed by SDF-1alpha stimulation and measured for 90 secs by calcium flux assay; type: functional, cell-based
[2] = target: Muscarinic acetylcholine receptor; assay: Antagonist activity at mAChR in human CCRF-CEM cells assessed as inhibition of acetylcholine-induced calcium release preincubated for 25 mins followed by acetylcholine stimulation and measured for 90 secs by calcium flux assay; type: functional, cell-based
In short: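 Endogenous muscarinic receptors in CCRF-CEM cells (HBSS/HEPES/BSA buffer, 40,000 cells/well, dye-loaded 30 min at 37°C). Calcium flux recorded 90 s by FDSS. IC50 by 4-parameter logistic fit against an internal control compound; duplicate wells, single experiment.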

Cytochrome P450 2D6 = Cytochrome P450 2D6 (Homo sapiens, UniProt P10635); assay: Inhibition of recombinant human CYP2D6 expressed in insect cells microsomes using AMMC as substrate preincubated for 30 mins followed by NADP addition and measured after 45 mins by fluorescence analysis; type: ADME
[3] = Metabolic stability in human liver microsomes assessed as parent compound remaining after 10 mins by LC-MS/MS analysis; type: ADME, microsome; settings: read-out: Stability
In short: (§1)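 Compound depletion measured by LC/MS/MS after 10 min at 37 °C in liver microsome preparations (CYP450 and other NADP-dependent enzymes). Values are % of compound remaining; duplicates in a single experiment.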

[4] = Metabolic stability in mouse liver microsomes assessed as parent compound remaining after 10 mins by LC-MS/MS analysis; type: ADME, microsome; settings: read-out: Stability; in short: as §1
Cytochrome P450 3A4 = Cytochrome P450 3A4 (Homo sapiens, UniProt P08684); assay: Inhibition of human CYP3A4; type: ADME
[5] = Permeability of compound at pH 7.4 by PAMPA; type: ADME; settings: read-out: permeability
In short: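 Compound from 10 mM DMSO stock diluted 1:100 to 100 µM (1% DMSO) in pH 7.4 or pH 5.5 donor buffer, then filtered. Lipid-coated filter membrane with pH 7.4 acceptor buffer; incubated 4 h at room temperature. UV plate reading gives Pc. Duplicates in two independent experiments unless noted.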

[6] = target: T1, C-X-C chemokine receptor type 4; assay: Agonist activity at CXCR4 in human CCRF-CEM cells assessed as induction of calcium release incubated for 25 mins by calcium flux assay; type: functional, cell-based
In short: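 CCRF-CEM T lymphoblasts (endogenous CXCR4) in HBSS/20 mM HEPES/0.1% fatty-acid-free BSA, 40,000 cells/well, dye-loaded 30 min at 37°C, then 15 min at room temperature. Compounds added at final 25,000–0.423 nM (0.5% DMSO) and calcium flux read by FDSS for 90 s.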

T1 sequence (P61073 whole entry): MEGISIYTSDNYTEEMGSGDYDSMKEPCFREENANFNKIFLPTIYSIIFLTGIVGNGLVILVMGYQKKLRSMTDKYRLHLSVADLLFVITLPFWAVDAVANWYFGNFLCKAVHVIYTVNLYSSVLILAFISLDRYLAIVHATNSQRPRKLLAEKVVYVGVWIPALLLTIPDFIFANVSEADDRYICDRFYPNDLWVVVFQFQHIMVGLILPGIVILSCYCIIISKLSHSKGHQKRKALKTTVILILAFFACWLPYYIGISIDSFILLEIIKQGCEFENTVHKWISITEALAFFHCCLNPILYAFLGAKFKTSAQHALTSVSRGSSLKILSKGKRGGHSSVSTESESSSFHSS
Sequence of Cytochrome P450 2D6 (P10635 whole entry): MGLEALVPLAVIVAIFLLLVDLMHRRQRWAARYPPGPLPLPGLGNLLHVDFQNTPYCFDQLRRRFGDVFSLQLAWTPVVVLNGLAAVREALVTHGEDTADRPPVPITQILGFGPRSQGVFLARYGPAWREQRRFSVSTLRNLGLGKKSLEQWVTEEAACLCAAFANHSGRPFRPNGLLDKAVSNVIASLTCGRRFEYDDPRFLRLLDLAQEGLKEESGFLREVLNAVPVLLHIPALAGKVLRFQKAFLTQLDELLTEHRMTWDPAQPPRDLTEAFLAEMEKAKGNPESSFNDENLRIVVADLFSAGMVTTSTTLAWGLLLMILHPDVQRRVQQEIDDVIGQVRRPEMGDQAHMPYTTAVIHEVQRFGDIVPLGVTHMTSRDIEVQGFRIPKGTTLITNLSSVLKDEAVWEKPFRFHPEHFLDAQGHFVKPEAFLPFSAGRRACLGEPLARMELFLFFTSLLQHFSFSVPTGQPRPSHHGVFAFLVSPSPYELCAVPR
Sequence of Cytochrome P450 3A4 (P08684 whole entry): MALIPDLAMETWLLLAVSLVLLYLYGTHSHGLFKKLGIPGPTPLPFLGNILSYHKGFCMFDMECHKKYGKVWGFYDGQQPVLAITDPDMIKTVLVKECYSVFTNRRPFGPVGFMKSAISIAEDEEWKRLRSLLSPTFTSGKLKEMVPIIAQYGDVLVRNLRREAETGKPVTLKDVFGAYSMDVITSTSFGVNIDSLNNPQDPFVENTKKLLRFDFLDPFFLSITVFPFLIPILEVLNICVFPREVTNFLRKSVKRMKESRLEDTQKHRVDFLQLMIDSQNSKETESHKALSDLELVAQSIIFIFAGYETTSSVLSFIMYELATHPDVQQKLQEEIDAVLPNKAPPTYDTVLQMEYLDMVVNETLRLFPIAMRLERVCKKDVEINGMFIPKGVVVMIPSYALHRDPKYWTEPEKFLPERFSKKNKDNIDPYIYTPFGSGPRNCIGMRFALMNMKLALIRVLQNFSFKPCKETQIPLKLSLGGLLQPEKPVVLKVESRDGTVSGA

| IC50 [1] | IC50 [2] | IC50 (Cytochrome P450 2D6) | remaining at 10 min [3] | remaining at 10 min [4] | IC50 (Cytochrome P450 3A4) | Papp [5] | EC50 [6] | Structure (SMILES) |
| --- | --- | --- | --- | --- | --- | --- | --- | --- |
| 0.171 µM | > 16.7 µM | > 20 µM | 83.3% | 41.7% | > 20 µM | 36.4 ×10⁻⁶ cm/s | > 30 µM | CN1CCN(c2cccc3c2C[C@H](CN(C)[C@H]2CCCc4cccnc42)N(C)C3)CC1 |
|  | > 33.3 µM | 8.45 µM | 68.6% | 76.6% | 5.62 µM |  | > 30 µM | FC1(F)CCC(CN(C[C@H]2Cc3c(cccc3N3CCNCC3)CN2)[C@H]2CCCc3cccnc32)CC1 |
| 0.0138 µM | > 33.3 µM | > 20 µM | 0% | 18.8% | > 20 µM | 20.5 ×10⁻⁶ cm/s | > 30 µM | CCN1CCN(c2cccc3c2C[C@H](CN(C)[C@H]2CCCc4cccnc42)NC3)CC1 |
|  | 17.9 µM | > 20 µM | 100% | 44% | > 20 µM |  | > 30 µM | CN(C[C@H]1Cc2c(cccc2N2CCNC(C)(C)C2)CN1)[C@H]1CCCc2cccnc21 |
|  | > 16.7 µM | > 20 µM | 67.8% |  | > 20 µM | 32.3 ×10⁻⁶ cm/s | > 30 µM | CN1CCN(c2cccc3c2C[C@H](CN2CCC[C@H]4CCc5cccnc5[C@H]42)NC3)CC1 |
|  | 15.4 µM | > 20 µM |  |  | > 20 µM |  | > 30 µM | Cc1cnc(CN(C)C[C@H]2Cc3c(cccc3N3CCNCC3)CN2)c(C)c1 |
| > 16.7 µM | 9.25 µM | 6.48 µM | 90.3% | 72.3% | 2.21 µM | 14.1 ×10⁻⁶ cm/s | > 30 µM | CN(C[C@H]1Cc2c(cccc2N2CCN(c3cccc(C(F)(F)F)c3)CC2)CN1)[C@H]1CCCc2cccnc21 |
| 0.061 µM | > 33.3 µM | > 20 µM | 100% | 85.6% | > 20 µM | 3.9 ×10⁻⁶ cm/s | > 30 µM | C[C@@H]1CN(c2cccc3c2C[C@H](CN(C)[C@H]2CCCc4cccnc42)NC3)C[C@H](C)N1 |
| 0.364 µM | 8.34 µM | > 20 µM | 75% | 91% | > 20 µM | 1.6 ×10⁻⁶ cm/s | > 30 µM | CC(C)N(C[C@H]1Cc2c(cccc2N2CCNCC2)CN1)[C@H]1CCCc2cccnc21 |
| 0.195 µM | > 33.3 µM | > 20 µM | 94.4% | 60.3% | > 20 µM | 1.1 ×10⁻⁶ cm/s | > 30 µM | OCCN(C[C@H]1Cc2c(cccc2N2CCNCC2)CN1)[C@H]1CCCc2cccnc21 |
| 0.154 µM | 5.6 µM | 14.2 µM | 90.3% | 83.7% | > 20 µM | 0.1 ×10⁻⁶ cm/s | > 30 µM | COCCN(C[C@H]1Cc2c(cccc2N2CCNCC2)CN1)[C@H]1CCCc2cccnc21 |
|  | > 16.7 µM | > 20 µM | 100% |  | > 20 µM | 0.9 ×10⁻⁶ cm/s | > 30 µM | Cc1cnc2c(c1)CCC[C@@H]2N(C)C[C@H]1Cc2c(cccc2N2CCNCC2)CN1 |
|  | > 16.7 µM | > 20 µM | 100% | 95.9% | > 20 µM |  | > 30 µM | CN(C[C@H]1Cc2c(cccc2N2C[C@H]3C[C@@H]2CN3)CN1)[C@H]1CCCc2cccnc21 |
| 0.0322 µM | 3.16 µM | 12 µM | 100% | 87.4% | > 20 µM | 2.65 ×10⁻⁶ cm/s | > 30 µM | CCCN(C[C@H]1Cc2c(cccc2N2CCNCC2)CN1)[C@H]1CCCc2cccnc21 |
| 0.0148 µM | 8.6 µM | > 20 µM | 79.1% | 53.8% | > 20 µM | 7.5 ×10⁻⁶ cm/s | > 30 µM | CCN(C[C@H]1Cc2c(cccc2N2CCNCC2)CN1)[C@H]1CCCc2cccnc21 |
|  | > 16.7 µM | > 20 µM | 83.1% | 50.8% | > 20 µM | 72.5 ×10⁻⁶ cm/s | > 30 µM | CN(C[C@H]1Cc2c(cccc2N2CCN(C3COC3)CC2)CN1)[C@H]1CCCc2cccnc21 |
|  | 21.6 µM | 8.57 µM | 82.1% | 88.3% | > 20 µM | 8.7 ×10⁻⁶ cm/s | > 30 µM | c1cnc2c(c1)CCC[C@@H]2N(CC1CC1)C[C@H]1Cc2c(cccc2N2CCNCC2)CN1 |
| 0.0235 µM | > 33.3 µM | 6.09 µM | 15.5% | 7% | 4.23 µM | 26.5 ×10⁻⁶ cm/s | > 30 µM | CN(C[C@H]1Cc2c(cccc2N2CCN(C3CC3)CC2)CN1)[C@H]1CCCc2cccnc21 |
| 0.146 µM | > 16.7 µM | > 20 µM | 100% | 36.3% | > 20 µM |  | > 30 µM | CN(C[C@H]1Cc2c(cccc2N2C[C@@H]3C[C@H]2CN3)CN1)[C@H]1CCCc2cccnc21 |
|  | > 33.3 µM | > 20 µM | 75.8% | 17% | > 20 µM | 99.6 ×10⁻⁶ cm/s | > 30 µM | CN1CCN(c2cccc3c2C[C@H](CN(C)[C@H]2CCCc4cccnc42)NC3)CC1 |
|  | 26.3 µM | > 20 µM | 100% | 100% | > 20 µM | 0.3 ×10⁻⁶ cm/s | > 30 µM | CN1Cc2cccc(N3CCNCC3)c2C[C@@H]1CN(C)[C@H]1CCCc2cccnc21 |
|  | > 16.7 µM | > 20 µM | 36.6% | 40.1% | > 20 µM | 16.7 ×10⁻⁶ cm/s | > 30 µM | CN(C[C@H]1Cc2c(cccc2N2CCN3CCC[C@H]3C2)CN1)[C@H]1CCCc2cccnc21 |
|  | 15.1 µM | > 20 µM | 24.6% | 39.6% | > 20 µM | 14.2 ×10⁻⁶ cm/s | > 30 µM | C[C@@H]1CN(c2cccc3c2C[C@H](CN(C)[C@H]2CCCc4cccnc42)NC3)C[C@H](C)N1C |

| Structure (SMILES) | IC50 [1] | IC50 [2] | IC50 (Cytochrome P450 2D6) | remaining at 10 min [3] | remaining at 10 min [4] | IC50 (Cytochrome P450 3A4) | Papp [5] | EC50 [6] |
| --- | --- | --- | --- | --- | --- | --- | --- | --- |
| Cc1cccnc1CN(C)C[C@H]1Cc2c(cccc2N2CCNCC2)CN1 |  | 11.1 µM | 100 µM | 69.2% |  | 1.42 µM | 19.3 ×10⁻⁶ cm/s | > 30 µM |
| Cc1ccc(CN(C)C[C@H]2Cc3c(cccc3N3CCNCC3)CN2)nc1 |  | 9.56 µM | 100 µM | 76.8% |  | > 20 µM | 22.5 ×10⁻⁶ cm/s | > 30 µM |
| CN(C[C@@H]1Cc2c(cccc2N2CCNCC2)CN1)[C@H]1CCCc2cccnc21 | 0.313 µM | 2.1 µM | > 20 µM | 94.2% | 54.6% | > 20 µM | 0.4 ×10⁻⁶ cm/s | > 30 µM |
